Results gathered from unrelated publications.
Compare with care: the assays were run in different laboratories.
Cell line: MV4-11
Read-out: cell growth or viability

| SMILES | assay | conditions | quantity | value |
| --- | --- | --- | --- | --- |
| NCCNC(=O)c1ccc(-c2nc3ccc4[nH]ncc4c3c3c2CCCC3)cc1 | resazurin | 72 h | GI50 | 480 nM |
| COc1ccc(Nc2ncnc3c2ncn3Cc2ccc(C(=O)Nc3ccccc3N)cc2)cc1 | MTT | 72 h | IC50 | 720 nM |
| c1cc(N2CCC(N3CCOCC3)CC2)ccc1Nc1ccc2ncc(OCC3CCNCC3)nc2c1 | XTT | 7 days | EC50 | ≥ 28000 nM |
| CONC(=O)c1cccc2c1cc(C)n2-c1nc2c(c(NCc3ccccc3)n1)CCCN2 |  | 72 h | IC50 | 400 nM |
| Cc1n[nH]c2ccc3nc(-c4ccc(C(=O)NCCN(C)C)cn4)c4c(c3c12)CCCCC4 | resazurin | 72 h | GI50 | 132 nM |
| Cc1cc2c(C(=O)O)cccc2n1-c1nc2c(c(NCc3ccccc3)n1)CCCN2 |  | 72 h | IC50 | 800 nM |
| O=C(NO)c1ccc(Cn2cnc3c(Nc4cccc([N+](=O)[O-])c4)ncnc32)cc1 | MTT | 72 h | IC50 | 280 nM |
| c1ccc(COc2ccc(Nc3ccc4ncc(OCC5CCNCC5)nc4c3)cc2)cc1 | XTT | 7 days | EC50 | 840 nM |
| COc1cc(-c2cc(C(C)=O)n3ccccc23)c(OC)cc1Cn1ccnc1 | ATP luminescence |  | IC50 | 70 nM |
| Cc1sc2c(c1C)C(c1ccc(Cl)cc1)=N[C@@H](CC(=O)NCCCCNC(=O)COc1cccc3c1C(=O)N(C1CCC(=O)NC1=O)C3=O)c1nnc(C)n1-2 (stereo partly shown) | CCK-8 | 72 h | IC50 | 520 nM |
| CN(C)CCNC(=O)c1ccc(-c2nc3ccc4[nH]ncc4c3c3c2COCC3)cc1 | resazurin | 72 h | GI50 | 291 nM |
| Fc1ccc(Oc2ccc(Nc3ccc4ncc(OCC5CCNCC5)nc4c3)cc2)cc1 | XTT | 7 days | EC50 | 960 nM |
| O=C(NO)c1ccc(Cn2cnc3c(Nc4ccc(F)c(Cl)c4)ncnc32)cc1 | MTT | 72 h | IC50 | 1140 nM |
| O=C(NCC1CC1)c1ccc(-c2nc3ccc4[nH]ncc4c3c3c2CCCC3)cc1 | resazurin | 72 h | GI50 | > 10000 nM |
| Nc1cccc(-c2ccc3ncc(OCC4CCNCC4)nc3c2)c1 | XTT | 7 days | EC50 | ≥ 28000 nM |
| Nc1ccccc1NC(=O)c1ccc(Cn2cnc3c(Nc4ccc(Br)cc4F)ncnc32)cc1 | MTT | 72 h | IC50 | 280 nM |
